Assay outcomes (PubChem)
ASAP1 GAP inh – blocks human ASAP1-stimulated Arf1 GTP hydrolysis; GDP FP detection; 0.19% of 360,000 active; inhibition, % at 16.5 µM; AID 624377; in the data active = inhibition above about 25%;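 also: 0% = vehicle with enzyme and substrate and 100% = no enzyme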
Target sequence (Q9ULH1 325-724 limits assumed): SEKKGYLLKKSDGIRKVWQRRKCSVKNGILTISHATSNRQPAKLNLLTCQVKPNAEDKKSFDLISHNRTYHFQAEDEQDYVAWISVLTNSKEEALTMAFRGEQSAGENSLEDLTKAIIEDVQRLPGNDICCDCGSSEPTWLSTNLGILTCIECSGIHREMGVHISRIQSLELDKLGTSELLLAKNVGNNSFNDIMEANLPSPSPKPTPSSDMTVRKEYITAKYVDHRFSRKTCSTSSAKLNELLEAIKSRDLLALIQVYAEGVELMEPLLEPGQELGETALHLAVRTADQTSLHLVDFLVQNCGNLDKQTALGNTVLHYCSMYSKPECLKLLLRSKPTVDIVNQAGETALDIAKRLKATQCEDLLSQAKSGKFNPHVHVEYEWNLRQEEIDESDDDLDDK
LEDGF integ inh – blocks HIV-1 LEDGF/p75-dependent DNA integration; TR-FRET IN-LEDGF/p75 DNA integration, Eu/Cy5; 0.64% of 370,000 active; inhibition, % at 3.7 µM;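 active = inhibition above the screen-wide mean plus 3 SD, cut at about 13% in these data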;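 also: signal is the Cy5 over europium emission ratio at 671 and 618 nm; 0% = plate median of compound wells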
ARFGAP1 inhibitor – rat ARFGAP1 inhibition; Q62848; Arfgap1-stimulated ARF1 GTP hydrolysis, GDP FP detection; inhibition, % at 16.5 µM; 0.26% of 360,000 active;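 active = inhibition above a per-plate limit, mean inhibition of low control wells plus 3 SD, cut at about 25% in these data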;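 also: 0% = DMSO wells with enzyme and 100% = wells lacking Arfgap1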
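System: truncated rat Arfgap1 GAP domain / Medium: HEPES-based buffer, pH 7.5 / Also added: N-terminally truncated human ARF1-GTP substrate / Incubation: enzyme reaction 120 min at 25 °C after 20 min preincubation / Measured by: FP of antibody-bound GDP Alexa 633 tracer, ex 620/em 688 nm / Replicates: singlicate, each compound tested once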
TDP2 inh – blocks human TDP2 phosphodiesterase activity. recombinant TDP2, T5PNP hydrolysis, p-nitrophenol absorbance 415 nm. inhibition, % at 12.8 µM. 0.34% of 370,000 active. AID 720702;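 active = inhibition above the mean of all tested compounds plus 3 SD, set per campaign, cut at about 25% in these data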;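 also: 0% = DMSO with enzyme and 100% = buffer with substrate but no TDP2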
Target sequence (O95551 whole entry, looked up): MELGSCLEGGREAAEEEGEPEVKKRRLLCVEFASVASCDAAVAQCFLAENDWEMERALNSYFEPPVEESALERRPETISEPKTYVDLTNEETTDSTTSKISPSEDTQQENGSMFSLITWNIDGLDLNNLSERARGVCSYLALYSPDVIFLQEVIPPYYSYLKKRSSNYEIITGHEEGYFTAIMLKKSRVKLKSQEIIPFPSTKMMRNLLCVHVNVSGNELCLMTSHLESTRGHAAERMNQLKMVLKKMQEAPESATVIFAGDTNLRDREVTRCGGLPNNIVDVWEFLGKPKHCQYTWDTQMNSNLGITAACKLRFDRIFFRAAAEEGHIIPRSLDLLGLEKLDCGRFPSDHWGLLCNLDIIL
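System – recombinant human TDP2 · Quantity – TDP2 enzyme at 120 nM final · Doses – single concentration, 12.8 µM nominal, with 1% DMSO · Incubation – 2 h at 37 °C · Measured by – epi absorbance of p-nitrophenol freed from T5PNP by hydrolysis · Read-out – % inhibition relative to enzyme-containing and enzyme-free wells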
MBD2 inh – MBD2-methylated oligo binding inhibition. inhibition, % at 4.4 µM. 0.31% of 370,000 active. TR-FRET, MBD2 binding to methylated oligonucleotide. AID 686964. Q9UBB5; in the data active = inhibition above about 13%
UHRF1 binding – blocks human UHRF1 binding to methylated DNA; Q96T88; AID 687016; inhibition, % at 4.4 µM; 0.75% of 370,000 active; UHRF1 binding to methylated oligo, TR-FRET;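 also: UHRF1 SRA domain binding a hemimethylated CpG hairpin DNA probe; 0% = median of test compound wells and 100% = reference inhibitor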
UHRF1 ctr MBD2 – inhibits human UHRF1 binding to methylated oligonucleotide, MBD2 counter-screen. shares compounds with MBD2 inh. TR-FRET. inhibition, % at 4.4 µM. 25% of 1,000 active. AID 720530;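 also: UHRF1 SRA domain binding a labeled hemimethylated CpG hairpin DNA; 0% = vehicle only and 100% = reference inhibitor with vehicle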
MBD2 DBD conf – MBD2-DBD methyl-DNA binding inhibition, TR-FRET confirmation | shares compounds with MBD2 inh | TR-FRET MBD2-DBD binding to methylated oligonucleotide | inhibition, % at 4.4 µM | 26% of 1,000 active; in the data active = inhibition above about 14%
TDP2 confirm – human TDP2 inhibition, confirmation; inhibition, % at 12.8 µM; AID 743263; shares compounds with TDP2 inh; recombinant human TDP2, absorbance read-out; 22% of 1,100 active; in the data active = inhibition above about 25%;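 also: 0% = vehicle with enzyme and 100% = no enzyme buffer only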
IN multimer up – activates HIV-1 integrase multimerization in LEDGF counter-screen | shares compounds with LEDGF integ inh | TR-FRET HIV-1 integrase multimerization, biochemical | activation, % at 7.7 µM | 17% of 2,000 active | AID 1053131; in the data active = activation above about 8.9%
TRFRET interf – optically interferes with TR-FRET readout in LEDGF counter-screen | shares compounds with LEDGF integ inh | TR-FRET optical interference counterscreen, HIV-1 IN multimerization | inhibition, % at 7.7 µM | 2,000 tested, under 10 active | AID 1053135;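 active = inhibition above the mean over all tested compounds plus 3 SD, which no compound reached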;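 also: 0% = integrase with antibodies and DMSO and 100% = antibodies without integrase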
LEDGF integ conf – LEDGF/p75-dependent HIV-1 integration inhibition, confirmation. shares compounds with LEDGF integ inh. TR-FRET LEDGF/p75-dependent HIV-1 integration, biochemical. inhibition, % at 3.7 µM. 36% of 2,000 active. AID 1053136; in the data active = inhibition above about 14%
* hit, by the source's call; . = no result given. Only some compounds are listed: those with a hit (about 2% of all), similar ones and a draw of the others. Rule as the data show it, unless noted: active = inhibition above about 21%; inactive = the rest.

SMILES	ASAP1 GAP inh	LEDGF integ inh	ARFGAP1 inhibitor	TDP2 inh	MBD2 inh	UHRF1 binding	UHRF1 ctr MBD2	MBD2 DBD conf	others
CCC1CCc2c([nH]c3ccccc3c2=O)O1 (centres undefined)	6.5	4.7	4.5	3.2	13.3*	21.9*	5.7	0.2
O=C(/C=C/c1ccco1)N(c1ccccn1)c1ccccn1	-2.3	21.7*	13.1	14.1	23.4*	51.9*	57.4*	27.5*	IN multimer up=7.9;TRFRET interf=-39.9;LEDGF integ conf=46.4*
COc1ccc(C(=O)CSc2nnc(-c3ccco3)n2C)cc1	-4.0	1.3	-6.6	-6.9	-8.5	4.2	.	.
CN1[C@H](Cc2ccccc2)COc2cc(N3CCSCC3)ccc2S1(=O)=O	.	5.8	.	5.3	-3.0	0.5	.	.
O=S(=O)(c1ccc(Cl)s1)N1CCC(c2nc3ccccc3o2)CC1	.	-1.3	.	5.7	2.6	2.0	.	.
Cc1nc2ccccc2c(=O)n1/N=C/c1ccc(O)c(O)c1O	6.1	60.6*	-25.7	-3.3	26.8*	37.2*	2.7	0.4	IN multimer up=18.5*;TRFRET interf=-93.1;LEDGF integ conf=80.4*
O=S(=O)(O)c1cc(O)c2cc(Nc3ccccc3)ccc2c1	-5.0	16.3*	6.3	13.7	26.3*	32.5*	31.1*	14.1*	IN multimer up=40.6*;TRFRET interf=-145.4;LEDGF integ conf=43.6*
O=C(NCc1ccccc1)C(c1ccc(-c2ccccc2)cc1)n1c(=O)c(-c2cc3ccccc3[nH]2)nc2ccccc21 (centres undefined)	5.7	0.0	5.4	4.8	-3.4	-0.3	.	.
NN1C(=O)/C(=C\c2ccco2)SC1=S	7.3	54.7*	-3.8	14.4	17.4*	63.3*	3.1	0.4	IN multimer up=3.3;TRFRET interf=-16.6;LEDGF integ conf=10.4
C=C(C)C(=O)Oc1ccc(N=Nc2ccc(C)cc2)ccc1=O	-7.3	17.7*	-2.6	5.5	37.6*	61.6*	66.5*	43.3*	IN multimer up=31.1*;TRFRET interf=-156.9;LEDGF integ conf=26.1*
O=C(CCCN1C(=O)/C(=C\c2ccco2)SC1=S)Nc1ccc(O)cc1C(=O)O	0.2	63.1*	-16.3	29.1*	27.2*	93.1*	44.8*	16.4*	TDP2 confirm=-7.6
CN1C2=N[C@@H](c3cccc(C(F)(F)F)c3)CC(=O)N2/C(=C\c2ccccc2)[C@H]1c1ccccc1	.	16.3*	.	0.3	30.7*	50.8*	28.9*	23.1*	IN multimer up=19.7*;TRFRET interf=-99.0;LEDGF integ conf=8.4
COc1cccc(CC(=O)N2CCC(CCC(=O)Nc3cccc(OC)c3)CC2)c1	6.9	-0.8	5.3	4.9	-2.5	-2.4	.	.
CN(Cc1ccccc1)C(=O)OCc1cn(Cc2cc(F)cc(F)c2)nn1	.	-2.0	.	3.9	8.4	-0.6	.	.
CCOc1ccc(C(=O)N/N=C/c2ccc(-c3ccc(S(=O)(=O)Nc4ncccn4)cc3)o2)cc1	-4.5	0.9	9.5	12.1	-0.6	4.9	.	.
CCc1sc(C(=O)NCCc2ccc(S(N)(=O)=O)cc2)cc1C	-11.7	0.1	2.1	5.5	8.4	0.1	.	.
C=CCN(CC#Cc1ccc(C)cc1)Cc1ccc(OC)cc1OC	.	-1.0	.	0.6	0.5	1.4	.	.
CCC(=O)N[C@H]1C[C@@H]2O[C@@H](CO)CC[C@@H]2O[C@@H]1CCc1ccc(-c2cccc(OC)c2)cc1	.	-6.3	.	-9.0	6.6	7.1	.	.
O=C(NCCN1CCN(C(=O)c2ccc(F)cc2)CC1)c1ccc(F)cc1	7.3	0.1	8.8	2.1	13.9*	-0.1	10.5	3.0
O=C(/C=C/c1ccco1)NC(=S)Nc1ccc(C(=O)O)cc1	7.8	62.9*	-8.8	40.2*	48.2*	86.8*	75.5*	30.4*	TDP2 confirm=19.6;IN multimer up=37.5*;TRFRET interf=-133.4;LEDGF integ conf=53.4*
COc1ccc(/C=N/NC(=O)c2nn(-c3ccc(Cl)cc3)c(=O)c3c(N)scc23)cc1	15.1	11.0	-4.4	11.6	-2.1	7.5	.	.
Cc1onc(-c2ccc(Cl)cc2)c1-c1ccn(S(=O)(=O)c2ccccc2)n1	.	6.8	.	-14.9	-3.5	4.7	.	.
CC(=O)c1ccc(OC2(C)CCN(Cc3cc4ccccc4[nH]3)C2)cc1 (centres undefined)	-6.7	-1.6	2.2	4.4	13.2*	8.9	5.3	2.1
CCCn1nc2cc(C(=O)NCc3ccc(OC)cc3)ccc2c1OCC	10.0	12.0	6.3	38.2*	14.2*	28.8*	6.1	4.2	TDP2 confirm=-2.7
CC[C@@]1(c2ccc(C)cc2)C(=O)N(C(=O)OC(C)C)N1C(=O)OC(C)C	.	5.5	.	-15.5	1.9	6.1	.	.
SMILES	ASAP1 GAP inh	LEDGF integ inh	ARFGAP1 inhibitor	TDP2 inh	MBD2 inh	UHRF1 binding	UHRF1 ctr MBD2	MBD2 DBD conf	others
CC1=NN(c2cccc(C(=O)O)c2)C(=O)/C1=C\C=C\c1ccco1	-1.7	78.2*	11.1	22.5	69.9*	93.9*	94.3*	56.4*	IN multimer up=46.0*;TRFRET interf=-231.8;LEDGF integ conf=72.1*
O=S(=O)(NCC1CCCO1)c1ccc(Br)cc1 (centres undefined)	4.4	2.3	-25.2	24.4	-4.1	1.8	.	.
C=CCN1C(=O)[C@H](CC(=O)N2CCC(c3ccccc3)CC2)[C@@]2(C(=O)OCC)CCCC=C12	.	5.2	.	-8.1	-1.6	2.6	.	.
O=C(C1CCCN1S(=O)(=O)c1ccccc1[N+](=O)[O-])N1CCc2ccccc2C1 (centres undefined)	.	-1.8	.	-2.9	0.7	3.7	.	.
Cc1cc2nc3c(=O)[nH]c(=S)[nH]c3nc2cc1NC(=O)C(F)(F)F	-3.6	74.1*	-2.9	2.6	33.0*	27.5*	-11.0	-11.5	IN multimer up=11.8*;TRFRET interf=-42.1;LEDGF integ conf=4.8
CCN(C(=O)Cn1nnc(-c2ccncc2)n1)c1ccccc1	.	6.2	.	7.8	5.5	2.3	.	.
O=C1/C(=C/c2ccco2)SC(=S)N1c1cccnc1	-12.6	92.7*	-5.6	3.7	104.6*	98.3*	69.5*	31.9*	IN multimer up=15.8*;TRFRET interf=-79.6;LEDGF integ conf=65.6*
